Shown are actives, neighbours in structure and some others; about 3.7% of the full set was active somewhere.
bCat nuc transl: modulators of beta-catenin nuclear translocation, primary screen, imaging, HeLa cells, immunofluorescence, high-content | nuclear translocation activity, % at 5 µM | 190,000 tested, 0.3% active | AID 1665, 2009;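 active = nuclear translocation activity above 50% at 5 µM, with a well cell count of 50 or more; inconclusive = wells under 50 cells across six images, flagged as toxic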;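 note: per-cell ratio of nuclear to cytoplasmic median beta-catenin stain intensity; plate controls were DMSO negative control for no effect and GSK-3 inhibitor IX positive control for full effect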
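Assay system: human HeLa cells, native beta-catenin; doses: 5 µM primary, 0.02–20 µM confirmation; incubation: compound treatment 24 h, 37°C, 5% CO2; technique: fluorescence imaging of beta-catenin antibody stain plus DAPI; measure: % activation, nuclear-to-cytoplasmic median beta-catenin signal ratio per cell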
KCC2 mod: KCC2 cotransporter modulators, thallium flux, primary screen, cell-based, HEK293 KCC2, FluoZin-2 fluorescence, MLSMR | 190,000 tested, 2.2% active | B-score of Tl+ flux slope (higher = more flux/activation; lower = inhibition) at 10 µM | KCC2 cells, thallium flux FluoZin-2 fluorescence | Solute carrier family 12 member 5 (Homo sapiens), Q9H2X9 | AID 1456, 2008;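 active = thallium flux slope and its plate-corrected score both differing from the plate sample mean at a set confidence after two filtering rounds, in either direction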;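 note: slope of fluorescence scaled to starting intensity during 10 to 20 s after thallium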
MT stabilizer: microtubule stabilizers in HeLa cells, primary screen, imaging, high-content imaging; HeLa tubulin immunostaining HCS, 24 h; share of cells brighter than vehicle mean+2SD; % tubulin-high responders, % at 10 µM; 200,000 tested, 0.83% active; AID 2205, 2009;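 active = plate Z-score above 3 for both tubulin-high and condensed-nucleus cell shares, with cell loss under 80%, at 10 µM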;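 note: anti alpha tubulin signal scored within the nucleus-defined area of each cell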
DTT redox prof: compounds producing H2O2 with reducing agent – biochemical, NIH compound library profiling, artefact control for MLSCN library redox annotation, primary screen | DTT-dependent redox cycling H2O2, phenol red/HRP absorbance; 100% = 100 µM peroxide control, 0% = buffer | activation, % at 10 µM | 200,000 tested, 0.03% active;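 active = activation of at least 50% relative to the plate's high and low controls in the primary single-dose screen; inactive = activation below 50%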;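 note: compound incubated with DTT at 0.8 mM final as the reducing agent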
ROMK mod: ROMK potassium channel modulators, primary screen, cell-based, thallium flux, MLSMR library; ATP-sensitive inward rectifier potassium channel 1 (Homo sapiens), P48048; Tet-inducible ROMK, thallium flux fluorescence; actives lie on both sides; B-score at 10 µM; 130,000 tested, 2% active; AID 1918, 2009;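 active = signal ratio slope over the read window, or its plate-corrected B-score, at least 3 SD from the plate mean, either direction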;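 note: B-score of the F/F0 ratio slope over 7 to 12 s after thallium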
Target sequence (P48048 whole entry, looked up): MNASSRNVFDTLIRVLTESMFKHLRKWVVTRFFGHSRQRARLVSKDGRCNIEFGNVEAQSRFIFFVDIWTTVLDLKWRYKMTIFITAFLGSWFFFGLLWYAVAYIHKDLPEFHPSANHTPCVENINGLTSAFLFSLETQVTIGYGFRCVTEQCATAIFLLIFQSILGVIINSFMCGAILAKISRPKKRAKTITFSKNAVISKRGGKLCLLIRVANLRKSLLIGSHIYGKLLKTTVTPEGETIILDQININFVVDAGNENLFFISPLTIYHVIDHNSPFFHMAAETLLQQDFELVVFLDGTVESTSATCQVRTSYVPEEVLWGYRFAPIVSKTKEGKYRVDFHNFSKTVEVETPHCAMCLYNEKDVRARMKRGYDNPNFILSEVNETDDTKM
ROMK hit retest: ROMK channel modulator hit retest, confirmation, cell-based, thallium flux, duplicate, resupplied hits. shares compounds with ROMK mod. fluorescence ratio; hits give low values. normalized thallium flux (F/F0 slope) at 10 µM. 3,000 tested, 54% active. AID 1917, 2009;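 active = Flux at 10 µM at least 3 SD below or above vehicle control mean in one or both replicates; inconclusive = no clear call, values can overlap the other calls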
* hit, by the source's call; ? = inconclusive; / = no result given.

SMILES | bCat nuc transl | KCC2 mod | MT stabilizer | DTT redox prof | ROMK mod | ROMK hit retest
COc1ccc(N(C(=O)/C=C/C(=O)Nc2cc(C)on2)C(C(=O)NC2CCCC2)c2ccccc2C)cc1 (stereo not drawn) | 1 | 0.044 | 5 | 1 | -6.4* | 0.057*
CCOc1cccc(-c2nnc3n2N=C(c2cc(OC)ccc2OC)CS3)c1 | 2 | -2.2 | 29* | 0 | 3.8* | 0.09
CCOCCCNC(=O)/C(C#N)=C/c1ccc(C(=O)OC)cc1 | -1 | 0.84 | 6 | -2 | -2.2* | 0.045*
COc1ccccc1N1CCN(CCCCCCOc2ccc(F)cc2)CC1 | -3 | -0.71 | 6 | 1 | -4.5* | 0.038*
Cn1cnnc1SCC(=O)c1cc2ccccc2oc1=O | 0 | 0.62 | 4 | 2 | / | /
Cc1cccc(-n2c(-c3csc(C)c3C)n[nH]c2=S)c1 | -2 | 3.9 | 4 | 0 | / | /
Cc1cccc(C(=O)N2CCC(=O)N(C(COCc3ccccc3)Cc3ccccc3)CC2)c1 (stereo not drawn) | / | -0.39 | 2 | 0 | -1.6 | /
C/C(=N\Nc1ccc([N+](=O)[O-])cc1)c1ccc(O)cc1 | 0 | -0.57 | 2 | -2 | -4.5* | 0.053*
COc1cc2c(cc1OC)CN(CC(=O)Nc1ccc3c(c1)OC(F)(F)O3)CC2 | -2 | -0.57 | 3 | 0 | 2.5* | 0.078
CN(C)c1ccc(CNC(=O)C2CCC(CNc3c(N4CCCCC4)c(=O)c3=O)CC2)cc1 (stereo not drawn) | 1 | -0.073 | / | / | -0.019 | /
COc1ccc(N(C(=O)CCC(=O)Nc2cc(C)on2)C(C(=O)NC2CCCC2)c2ccco2)cc1 (stereo not drawn) | -3 | 0.78 | 3 | 0 | -0.16 | /
O=S(=O)(Nc1nc2ccccc2nc1-[n+]1cccc(N=C([O-])c2ccccc2Cl)c1)c1ccccc1 | 1 | 0.8 | / | / | / | 0.053*
Cc1ccc(CNCC(=O)Nc2cccc(S(=O)(=O)NC3=NCCCCC3)c2)cc1 | -2 | 0.029 | 9 | 0 | -2.6* | 0.064*
N#Cc1ccc(OCc2noc(-c3ccsc3)n2)cc1 | 0 | -0.06 | / | / | / | /
CCCC(=O)NC(=S)Nc1ccc(NC(=O)C(C)C)c(OC)c1 | -1 | 0.69 | 4 | 0 | / | /
COc1ccccc1-c1nn2c(-c3ccccc3Cl)nnc2s1 | -2 | / | / | / | / | /
COc1ccccc1-c1ccc(/C=C2/C=C(C)OC2=O)o1 | 3 | 0.19 | 2 | 0 | -1.1 | /
O=C(Nc1ccc2c(c1)OCO2)c1ccc(Br)c(S(=O)(=O)N2CCCC2)c1 | -3 | -1.4 | 4 | 1 | -2.9* | 0.066*
Cc1ccc(-c2nnc(SCC(=O)Nc3nc4c(s3)CCCC4)n2C)cc1 | 2 | 0.65 | 2 | -1 | / | /
CCOc1ccc(CC(=NCCc2ccccc2)C2=C(O)CC(C)(C)CC2=O)cc1OCC | -2 | -0.67 | 4 | 0 | 0.091 | /
CCOc1cc(/C=C/C(=O)OCC(=O)NC2CCS(=O)(=O)C2)ccc1OCc1ccccc1 (stereo not drawn) | 0 | -2.1 | 3 | 0 | / | /
CN(C)CCCn1c(SCC(=O)N2CC(=O)Nc3ccccc32)nc2ccccc2c1=O | -2 | 1.3 | 4 | -1 | 0.46 | /
CN1/C(=C/C=C(C#N)C#N)C=Cc2ccccc21 | -2 | -0.7 | / | / | / | 0.047*
COc1ccc(C=O)cc1Oc1nc(Cl)ncc1F | 0 | -0.054 | 2 | 0 | 0.5 | /
Cc1cc(N2CCN(c3ccc([N+](=O)[O-])c4cccnc34)CC2)c2ccccc2n1 | -2 | -0.39 | 4 | 0 | -2.6* | 0.062*
Cc1ccc(C#CC[N+]2(C)CCCCC2)cc1 | 2 | 0.82 | / | / | / | /
Cc1ccc(C2=N/C(=C\c3c(C)nn(-c4ccccc4)c3N3CCCC3)C(=O)O2)cc1 | 1 | 0.61 | 3 | 0 | -0.62 | /

High-throughput results from PubChem BioAssay.
